Yeast fitness data for 167 variants are collected here from the RNAGym collection of RNA variant scans (doi:10.1126/science.aae0568).

This sample holds only a part of the variants without activity.

B1: tRNA (parent)
chain: GUUCCGUUGGCGUAAUGGUAACGCGUCUCCCUCCUAAGGAGAAGACUGCGGGUUCGAGUCCCGUACGGAACG

This data set covers variants of B1. Kind of data set: yeast fitness relative to wild type (ratio to wild type); higher = fitter; tRNA-Arg(CCU), competitive growth, 37 C, YPD. The method, boiled down: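 Variants of the tRNA-Arg(CCU) gene were chemically synthesised with a 3% per-site mutation rate across 69 sites and placed at the native genomic locus in Saccharomyces cerevisiae. Six parallel replicates of the pooled strains were competed in YPD at 37°C for 24 hours, and gene amplicons from the start and end populations were read by 100-nucleotide paired-end sequencing. Darwinian fitness relative to wild type was derived from changes in genotype frequencies. Genotypes required ≥ 100 starting reads, and estimates < 0.5 were set to 0.5.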
As to G41C C61G, the yeast fitness worked out at 0.793.
As for A40G C61U A65U, the yeast fitness was ≤ 0.5.
A43U U47C C55A: the yeast fitness was ≤ 0.5.
Take A43U U47C C55G: the yeast fitness was ≤ 0.5.
On to A45G U47C C62A A65U C66A, for which the yeast fitness was ≤ 0.5.
As for G41A G50C, the yeast fitness amounted to 0.676.
In the case of A45C A70U, the yeast fitness is 0.862.
Turning to G44C G48A G58A, the yeast fitness was 0.881.
With G44A G58C C66U the figure was 0.667.
G41C U54A: the yeast fitness was determined as 0.667.
Take A40U U59C G68A: the yeast fitness is 0.569.
Consider A42U C61G A65C C66G, for which the yeast fitness is 0.89.
In the case of A40U A45U G48A, the yeast fitness is 0.998.
For G41A C60G, the yeast fitness turned out to be 0.646.
Turning to A45G C55A G58C, the yeast fitness was 0.537.
The value for A43C G56A C61A was 0.525; that for A42C U54A was 0.567.
Take A42C U54C: the yeast fitness worked out at 0.796.
For A42U C55U A69C, the yeast fitness was found to be 0.511.
A45G G50A U54C: the yeast fitness is ≤ 0.5.
Consider A45C A65C, for which the yeast fitness was 0.683.
With A40U G44A A65U the figure was 0.51.
Take A42U C62A U64G C66G: the yeast fitness was ≤ 0.5.
For the variant A40U C55U C61G, the yeast fitness was determined as 0.507.
For A43C U64C A70C, the yeast fitness stood at 0.989.
With G44C C62U C66G, the yeast fitness is ≤ 0.5.
The value for G41A C49U G51C C61U was ≤ 0.5; that for G44C A70C was 0.927.
G44C A70U: the yeast fitness stood at 0.959.
With G41A C66U, the yeast fitness came to 0.685.
Consider G41A C66A, for which the yeast fitness is 0.687.
Take A45G A70C: the yeast fitness was 0.989.
For A40U U64C, the yeast fitness was 1.08.
Take A40U G67U: the yeast fitness amounted to 0.797.
As to A42U A57U, the yeast fitness came to 0.682.
In the case of A40C U54A C62U, the yeast fitness was ≤ 0.5.
Regarding A43U G56A C66G, the yeast fitness was found to be 0.553.
On to A43U C66A, for which the yeast fitness was 0.619.
For the variant A43G G58C, the yeast fitness amounted to 0.855.
As to A42C G58A, the yeast fitness was determined as 0.951.
As to A40C G41C C49A G68C, the yeast fitness is ≤ 0.5.
Regarding A43U C49G C55G, the yeast fitness was 0.988.
The value for A42U C49U was 0.975; that for A40G A70C was 0.946.
In the case of A40C G48C U59C, the yeast fitness is ≤ 0.5.
As to A43U C61A, the yeast fitness is 0.764.
The value for A42U G56A G63C was ≤ 0.5; that for G41C C62G was 0.597.
For the variant A45U A69U, the yeast fitness turned out to be 1.05.
With A45U A69C the figure was 1.04; with A43U G50A G52U A69C, ≤ 0.5; with A43C G44C C55G C62U C66U, ≤ 0.5.
As to A43G C66U, the yeast fitness is 0.887.
In the case of A43G C66G, the yeast fitness is 0.699.
Regarding A40G G44C U53C C55A A65U, the yeast fitness is ≤ 0.5.
Consider A42G G51A C60A, for which the yeast fitness is ≤ 0.5.
With A45C C60G, the yeast fitness was found to be 0.603.
With G44C C46U C62G the figure was 0.787; with G41A G48C, 0.772; with A40U C49G G56C, ≤ 0.5.
In the case of G44A G68A, the yeast fitness is 0.802.
As to A42U U47C C62U, the yeast fitness worked out at 0.628.
The value for A43C C49U was 0.964; that for A42U A65C was 0.81.
Turning to A43G A57G, the yeast fitness was found to be 0.924.
A45G G50A: the yeast fitness came to 0.857.
In the case of A42U C46U, the yeast fitness amounted to 0.97.
Regarding G44C A65U, the yeast fitness amounted to 0.873.
With G41C C46U, the yeast fitness is 1.03.
A42U C46U A57U: the yeast fitness is 0.538.
Regarding A43U G56C C61A, the yeast fitness is ≤ 0.5.
In the case of A42C G50A C61G, the yeast fitness was 0.793.
On to A45C G63A A69U, for which the yeast fitness stood at 0.793.
In the case of A43U G51A, the yeast fitness turned out to be 1.
Consider G44A G56C, for which the yeast fitness was 0.585.
In the case of A43C C62G, the yeast fitness was determined as 0.76.
For the variant A40C G67A, the yeast fitness was 0.846.
The value for A40U A43G A57G was ≤ 0.5; that for A42G U47G G68U was ≤ 0.5.
Consider A43G U53C C55U, for which the yeast fitness is 0.561.
Take G41A G67U G68C: the yeast fitness came to 0.507.
For A40C G48C A69C, the yeast fitness was determined as 0.57.
G44U G58A: the yeast fitness was 0.946.
With A45G C55U G67A A69G the figure was ≤ 0.5; with G41C C66A, 0.621; with A42G C62A C66U, 0.614.
Take A45G G51A: the yeast fitness worked out at 0.716.
On to A42U C66G, for which the yeast fitness came to 0.712.
As to G44C C60A, the yeast fitness was 0.572.
The value for A43U C55A A65U A70G was 0.56.
The value for A45G U47G was 0.756; that for A40U A57U was 0.837.
As to A43U G51C A57C C60G G67A, the yeast fitness was 0.663.
With A42U C60U A70G the figure was 0.703; with A42U G63A A65G, 0.572; with G44C G58C, 0.919.
In the case of G44C G58A, the yeast fitness was 1.02.
In the case of A43C A69C, the yeast fitness came to 1.04.
On to A43C A69U, for which the yeast fitness came out at 1.12.
The value for A45C C62U was 0.842; that for G44A C46U A69C was 0.996; that for A42U A43C was 0.994.
In the case of A40C G51A C61U A69C, the yeast fitness turned out to be 0.618.
The value for G44C C60U A70G was ≤ 0.5.
Regarding G41C A42G A70G, the yeast fitness came to 0.593.
As for G41A C55U U59A A70U, the yeast fitness is ≤ 0.5.
On to A43C C62A A69C, for which the yeast fitness turned out to be 0.633.
A43C G67A: the yeast fitness amounted to 0.685.
Regarding A43C G67C, the yeast fitness amounted to 0.867.
With A40G C49U, the yeast fitness came out at 0.883.
With G41A A43U G51C the figure was ≤ 0.5; with A40C G48C, 0.684.
As for A40C C60A C66U, the yeast fitness was ≤ 0.5.
Turning to A45C G67U, the yeast fitness came out at 0.874.
As to A45C G67C, the yeast fitness worked out at 0.639.
In the case of A40C G68U, the yeast fitness is 0.788.
Turning to A40C G68C, the yeast fitness stood at 0.641.
With G44C C49G U64A the figure was ≤ 0.5; with A45C G56A, 0.977.
For A45C G56C, the yeast fitness was determined as 0.64.
On to A43G C60U C62U C66U A70C, for which the yeast fitness is ≤ 0.5.
As to A43U G51C C61G, the yeast fitness was determined as 0.593.
On to A45G C55U A65C, for which the yeast fitness was ≤ 0.5.
A45G C55U A65G: the yeast fitness was found to be 0.544.
For A45C U54A C66U, the yeast fitness was ≤ 0.5.
In the case of A42U A43G G48C U53A A69C, the yeast fitness stood at 0.589.
With A45G G58A A65U the figure was 0.741; with A42U A57U C61U, ≤ 0.5.
With A43U U59C, the yeast fitness came out at 1.02.
Turning to G41A A65G G67A, the yeast fitness is 0.635.
A42G U47G G50C: the yeast fitness is 0.608.
As to A40U G44A, the yeast fitness stood at 0.981.
Turning to A40U U54A C60G G67C, the yeast fitness was 0.599.
Turning to A40C C55A C66A, the yeast fitness stood at 0.578.
On to A42C U47C G58C, for which the yeast fitness was 0.644.
With A40U A65G the figure was 1.01; with A43C C49A A65C, ≤ 0.5; with A40G G52C C66G, ≤ 0.5.
With A40G, the yeast fitness is 1.01.
With A40U the figure was 0.988; with A42C U53A G68C, ≤ 0.5; with G41C G48C A69U, 0.558.
Consider A43U G63C A70U, for which the yeast fitness is 0.54.
With G41C G52C A65U the figure was ≤ 0.5; with G41C A43U G68U, ≤ 0.5; with A45G G51A U59C, ≤ 0.5.
Regarding A43C U64G, the yeast fitness was found to be 0.618.
Regarding G44A G50C A70G, the yeast fitness came to 0.537.
The value for A40G U54C G68C was ≤ 0.5.
A43C U47A: the yeast fitness amounted to 0.732.
With A43C G48A G58C, the yeast fitness stood at 0.689.
For the variant A40U A42C C62U G68A, the yeast fitness is ≤ 0.5.
With G41C G56C, the yeast fitness came out at 0.557.
For the variant A42U A43G G67A, the yeast fitness came to 0.574.
The value for A45C C46U was 1.02; that for A43C A45U C61A C62U C66U was ≤ 0.5; that for A42G U47C C62A C66U was ≤ 0.5.
For A40U G48A C60A U64C A69C, the yeast fitness is ≤ 0.5.
With A43U G56A A57G the figure was 0.691; with A42C U53A U54C U64A, ≤ 0.5.
With A45U A65C G68A, the yeast fitness was 0.567.
Consider A43C G56A, for which the yeast fitness worked out at 0.949.
Turning to A40G U64C, the yeast fitness is 0.972.
In the case of G41C A43C, the yeast fitness came out at 0.731.
The value for G44C A69C was 0.85.
As to G44C A69U, the yeast fitness stood at 0.895.
With A45G C55U G67A, the yeast fitness stood at 0.656.
